Test results taken from ChEMBL document CHEMBL1122229, “alpha-adrenoreceptor reagents. 1. Synthesis of some 1,4-benzodioxans as selective presynaptic alpha 2-adrenoreceptor antagonists and potential antidepressants” (J Med Chem, 1983).
Activity calls are given as the source filed them. The rule behind the calls is not given here.

Experiments:
[1] = biological target: T1, Adrenergic receptor alpha-1 (Rattus norvegicus) (UniProt P15823+P23944+P43140); assay: In vitro postsynaptic agonist potency at alpha-1 adrenergic receptor in rat anococcygeus muscle relative to phenylephrine; IA means inactive.; type: functional, tissue-based
In short: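 Rat anococcygeus muscle (male Sprague–Dawley rats, 200–250 g) suspended at 0.5 g initial tension in a 50-mL organ bath. […] Standard dose-response curves were run before and after the analogue's curve.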

[2] = biological target: T1, Adrenergic receptor alpha-1 (Rattus norvegicus); assay: In vitro postsynaptic antagonist potency at alpha-1 adrenergic receptor in rat anococcygeus relative to compound 5 (RX781094); type: functional
[3] = biological target: T1, Adrenergic receptor alpha-1 (Rattus norvegicus); assay: Ratio of presynaptic antagonist potency to postsynaptic antagonist potency; type: functional
[4] = tested on: Alpha-2 adrenergic receptor (Rattus norvegicus); assay: In vitro presynaptic agonist potency at alpha-2 adrenergic receptor in rat or mouse vas deferens relative to clonidine; Inactive
[5] = In vitro antagonism at Alpha-2 adrenergic receptor in rat or mouse vas deferens relative to RX781094.; type: functional
In short: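 Prostatic half of vas deferens from male Sprague–Dawley rats (200–250 g; Krebs, 30 °C, 95% O2/5% CO2, 0.1 Hz, 3-ms, 40 V) or from mice (magnesium-free Krebs, 100–140 V). Tension 0.5 g; isometric twitch recording. […] The concentration giving 50% reversal of the inhibition was compared with standard 5 in the same tissue.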

[6] = biological target: T2, Adrenergic receptor alpha-2 (Rattus norvegicus) (UniProt P22086+P19328+P22909); assay: In vitro presynaptic antagonist potency at alpha-2 adrenergic receptor in rat or mouse vas deferens relative to compound 5 (RX781094); type: functional, tissue-based
In short: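 Prostatic halves of rat vas deferens (male Sprague–Dawley rats, 200–250 g; Krebs, 30 °C, 95% O2/5% CO2; 3-ms, 40 V, 0.1 Hz field pulses) or mouse vas deferens (Mg-free Krebs, 30 °C; 3-ms pulses, 0.1 Hz, 100–140 V) were used, with isometric twitch recording. […] The concentration giving 50% reversal was compared with the RX781094 standard in the same tissue.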

[7] = biological target: T2, Adrenergic receptor alpha-2 (Rattus norvegicus); assay: In vitro presynaptic agonist potency at alpha-2 adrenergic receptor in rat or mouse vas deferens relative to clonidine; IA means inactive; type: functional, tissue-based
In short: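 Field-stimulated rat or mouse vas deferens (Krebs, 30 °C, 95% O2/5% CO2, 3-ms pulses at 0.1 Hz) with isometric twitch recording. […] Standard dose-response curves were run before and after the analogue's curve.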

[8] = biological target: T1, Adrenergic receptor alpha-1 (Rattus norvegicus); assay: In vitro postsynaptic agonist potency at alpha-1 adrenergic receptor in rat anococcygeus muscle relative to phenylephrine; type: functional, tissue-based
[9] = biological target: T2, Adrenergic receptor alpha-2 (Rattus norvegicus); assay: In vitro presynaptic agonist potency at alpha-2 adrenergic receptor in rat or mouse vas deferens relative to clonidine; type: functional, tissue-based
In short: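 Field-stimulated rat or mouse vas deferens under 0.5 g tension, at 0.1 Hz with 3-ms pulses, 30 °C, gassed with 95% O2/5% CO2. Contractions were recorded isometrically. Standard dose-response curves were run before and after each analogue curve. Potency was expressed relative to the standard in the same experiment.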

[10] = biological target: T1, Adrenergic receptor alpha-1 (Rattus norvegicus); assay: In vitro postsynaptic antagonist potency at alpha-1 adrenergic receptor in rat anococcygeus relative to compound 5 (RX781094); AG means compound is agonist.; type: functional; settings: filed as agonist
[11] = biological target: T1, Adrenergic receptor alpha-1 (Rattus norvegicus); assay: In vitro postsynaptic antagonist potency at alpha-1 adrenergic receptor in rat anococcygeus relative to compound 5 (RX781094); IA means compound is inactive.; type: functional
[12] = tested on: Alpha-2 adrenergic receptor (Rattus norvegicus); assay: In vitro presynaptic antagonist potency at alpha-2 adrenergic receptor in rat or mouse vas deferens; IA means compound is inactive.
[13] = biological target: T1, Adrenergic receptor alpha-1 (Rattus norvegicus); assay: In vitro postsynaptic antagonist potency at alpha-1 adrenergic receptor in rat anococcygeus.; type: functional

SMILES | Agonist potency [1] | Antagonist potency [2] | Selectivity [3] | Antagonist potency [5] | Antagonist potency [6] | Agonist potency [7] | further results
Cc1cc2c(cc1C)OC(C1=NCCN1)CO2 (centres undefined) | inactive | 0.64 | 0.1 | 0.06 |  |  | Agonist potency [4]: inactive
N=C(NCCc1ccccc1)C1COc2ccccc2O1 (centres undefined) | inactive | 0.03 | 0.01 |  | 0.0003 | inactive | 
Cc1ccc(C)c2c1OCC(C1=NCCN1)O2 (centres undefined) |  |  |  | 0.005 |  |  | Agonist potency [8]: 2.5; Agonist potency [9]: 0.19; Antagonist potency [10]: Agonist
c1ccc2c(c1)OCC(c1nn[nH]n1)O2 (centres undefined) | inactive |  |  |  |  | inactive | Antagonist potency [11]: inactive; Antagonist potency [12]: inactive
N=C(NN1CCOCC1)C1COc2ccccc2O1 (centres undefined) | inactive |  |  |  |  | inactive | Antagonist potency [11]: inactive; Antagonist potency [12]: inactive
Clc1cccc2c1OC(C1=NCCN1)CO2 (centres undefined) |  |  |  | 0.49 |  |  | Agonist potency [8]: 0.4; Agonist potency [9]: 0.67; Antagonist potency [10]: Agonist
N=C(C1COc2ccccc2O1)N1CCCCC1 (centres undefined) | inactive | 0.01 | 0.01 |  | 0.0001 | inactive | 
Oc1cccc2c1OC(C1=NCCN1)CO2 (centres undefined) | inactive | 0.2 | 0.2 | 0.04 |  | inactive | 
Oc1cccc2c1OCC(C1=NCCN1)O2 (centres undefined) |  |  |  | 0.018 |  |  | Agonist potency [8]: 0.017; Agonist potency [4]: inactive; Antagonist potency [10]: Agonist
O=[N+]([O-])c1cccc2c1OC(C1=NCCN1)CO2 (centres undefined) | inactive | 0.09 | 0.22 | 0.02 |  | inactive | 
c1ccc2cc3c(cc2c1)OCC(C1=NCCN1)O3 (centres undefined) | inactive | 0.01 | 0.1 |  | 0.001 | inactive | 
N/C(=N\CCCO)C1COc2ccccc2O1 (centres undefined) | inactive | 0.024 |  |  | < 0.001 | inactive | 
COc1ccc2c(c1)OCC(C1=NCCN1)O2 (centres undefined) |  |  |  | 0.006 |  | inactive | Agonist potency [8]: 0.005
COc1cccc(OC)c1OCC/N=C(\N)C1COc2ccccc2O1 (centres undefined) | inactive | 0.1 | 0.01 |  | 0.001 |  | Agonist potency [9]: 0.0001
NC(=NO)C1COc2ccccc2O1 (centres undefined) |  |  |  |  |  | inactive | Antagonist potency [13]: 0.01
c1ccc2c(c1)OCC(c1ncc[nH]1)O2 (centres undefined) | inactive | 0.01 | 0.1 |  | 0.001 | inactive | 
Clc1ccc2c(c1)OCC(C1=NCCN1)O2 (centres undefined) |  | 1 | 0.01 | 0.01 |  |  | Agonist potency [8]: 0.005; Agonist potency [4]: inactive
CC1CN=C(C2COc3ccccc3O2)N1 (centres undefined) | inactive | 1 | 0.003 |  | 0.003 | inactive | 
Clc1cc2c(cc1Cl)OC(C1=NCCN1)CO2 (centres undefined) | inactive | 0.3 | 0.01 |  | 0.003 |  | Agonist potency [4]: inactive
CCCC/N=C(\NCCCC)C1COc2ccccc2O1 (centres undefined) | inactive | 0.1 | 0.01 |  | 0.001 | inactive | 
N=C(N)C1COc2ccccc2O1 (centres undefined) |  |  |  |  | 0.01 | inactive | Agonist potency [8]: 0.05
COc1cccc2c1OCC(C1=NCCN1)O2 (centres undefined) |  |  |  | 0.001 |  | inactive | Antagonist potency [11]: inactive; Agonist potency [8]: 5

SMILES | Agonist potency [1] | Antagonist potency [2] | Selectivity [3] | Antagonist potency [5] | Antagonist potency [6] | Agonist potency [7] | further results
Clc1ccc(Cl)c2c1OCC(C1=NCCN1)O2 (centres undefined) |  |  |  |  | 0.26 |  | Agonist potency [8]: 0.55; Agonist potency [9]: 0.02; Antagonist potency [10]: Agonist
c1ccc2c(c1)OCC(C1=NCCS1)O2 (centres undefined) | inactive |  |  |  |  | inactive | Antagonist potency [11]: inactive; Antagonist potency [12]: inactive
CN1CCN=C1C1COc2ccccc2O1 (centres undefined) | inactive | 0.1 | 0.003 |  | 0.0003 | inactive | 
Nc1nc(N)nc(C2COc3ccccc3O2)n1 (centres undefined) | inactive |  |  |  |  |  | Antagonist potency [11]: inactive; Antagonist potency [12]: inactive; Agonist potency [4]: inactive
Fc1ccc2c(c1)OCC(C1=NCCN1)O2 (centres undefined) | inactive | 0.1 | 0.1 | 0.01 |  |  | Agonist potency [4]: inactive
COCC/N=C(\N)C1COc2ccccc2O1 (centres undefined) | inactive | 0.1 |  |  |  | inactive | Antagonist potency [12]: inactive
Oc1ccc2c(c1)OC(C1=NCCN1)CO2 (centres undefined) |  |  |  | 0.036 |  |  | Agonist potency [8]: 1.1; Agonist potency [9]: 0.15; Antagonist potency [10]: Agonist
c1ccc2c(c1)OCC(Cn1ccnc1)O2 (centres undefined) | inactive | < 0.023 |  |  | 0.013 | inactive | 
c1ccc2c(c1)OCC(CC1=NCCN1)O2 (centres undefined) | inactive | 0.14 | 0.33 |  | 0.045 | inactive | 
COc1cccc2c1OC(C1=NCCN1)CO2 (centres undefined) | inactive | 0.9 | 0.14 | 0.12 |  | inactive | 
c1ccc2c(c1)OCC(c1nc3ccccc3[nH]1)O2 (centres undefined) | inactive | < 0.02 |  |  | 0.0003 | inactive | 
Oc1ccc2c(c1)OCC(C1=NCCN1)O2 (centres undefined) |  |  |  | 0.017 |  |  | Agonist potency [8]: 0.55; Agonist potency [9]: 0.015; Antagonist potency [10]: Agonist
Nc1noc(CC2COc3ccccc3O2)n1 (centres undefined) | inactive | < 0.023 |  |  | < 0.0003 | inactive | 
c1ccc2c(c1)OCC(Cc1ncc[nH]1)O2 (centres undefined) | inactive | 0.25 | 0.016 |  | 0.004 | inactive | 
Cc1cccc2c1OC(C1=NCCN1)CO2 (centres undefined) |  |  |  |  | 0.5 |  | Agonist potency [8]: 2.1; Agonist potency [9]: 0.01; Antagonist potency [10]: Agonist
CC1(C)CN=C(C2COc3ccccc3O2)N1 (centres undefined) | inactive | 0.01 | 0.01 |  | 0.0001 | inactive | 
c1ccc2c(c1)OCC(C1=NCCCN1)O2 (centres undefined) | inactive | 0.1 | 0.1 |  | 0.01 | inactive | 
Brc1ccc2c(c1)OCC(C1=NCCN1)O2 (centres undefined) |  |  |  | 0.01 |  |  | Antagonist potency [11]: inactive; Agonist potency [8]: 0.05; Agonist potency [4]: inactive
CC(C)(C)c1ccc2c(c1)OCC(C1=NCCN1)O2 (centres undefined) | inactive | 0.1 | 0.1 |  | 0.01 | inactive | 
COc1ccc2c(c1)OC(C1=NCCN1)CO2 (centres undefined) | inactive | 0.225 | 0.09 | 0.02 |  | inactive | 
O=[N+]([O-])c1ccc2c(c1)OCC(C1=NCCN1)O2 (centres undefined) | inactive | < 0.02 |  | <0.0003 |  | inactive | 
